Experimental data as given in ChEMBL document CHEMBL2029237, “Melanin-concentrating hormone receptor 1 antagonists. Synthesis and structure-activity relationships of novel 3-(aminomethyl)quinolines” (J Med Chem, 2012).

What was measured:
[1] = target: T1, 5-hydroxytryptamine receptor 2C (Homo sapiens, UniProt P28335); test: Displacement of [3H]mesulergine from human 5HT2C receptor expressed in CHO cells after 1 hr by scintillation counting; format: cell-based
T1 sequence (P28335 whole entry): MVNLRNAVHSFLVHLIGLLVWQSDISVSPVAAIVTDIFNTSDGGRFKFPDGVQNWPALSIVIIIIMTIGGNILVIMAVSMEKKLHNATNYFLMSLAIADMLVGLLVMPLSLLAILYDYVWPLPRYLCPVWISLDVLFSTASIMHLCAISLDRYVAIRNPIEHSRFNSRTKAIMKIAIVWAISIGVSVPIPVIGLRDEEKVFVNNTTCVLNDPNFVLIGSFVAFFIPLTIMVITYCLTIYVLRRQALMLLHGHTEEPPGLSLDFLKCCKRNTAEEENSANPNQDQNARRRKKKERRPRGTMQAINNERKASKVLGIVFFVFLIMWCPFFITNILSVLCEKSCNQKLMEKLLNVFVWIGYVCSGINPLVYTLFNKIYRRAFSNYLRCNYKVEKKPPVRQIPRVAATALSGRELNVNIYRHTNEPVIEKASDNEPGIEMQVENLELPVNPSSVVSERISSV
How it was run: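 Membranes from CHO cells stably expressing human 5-HT2c incubated 1 h at room temperature with [3H]mesulergine and compound at various concentrations. Terminated by GF/C filtration, filter radioactivity counted by scintillation. IC50 from one experiment in duplicate.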

[2] = target: T2, Melanin-concentrating hormone receptor 1 (Homo sapiens, UniProt Q99705); test: Displacement of [125I]MCH from human MCHR1 expressed in CHO cells after 1 hr by scintillation counting; format: cell-based
How it was run: (§1)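 CHO cell membranes stably expressing human or rat MCHR1 incubated 1 h at room temperature with [125I]MCH(4−19) and compound at various concentrations. Filtration through GF/C glass filters, bound radioactivity counted by scintillation. IC50 from one experiment in duplicate.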

[3] = target: T2, Melanin-concentrating hormone receptor 1; test: Antagonist activity at human MCHR1 expressed in CHO cells assessed as inhibition of MCH-induced [3H]arachidonic acid release […] by liquid scintillation counting; format: functional, cell-based; details: in the assay text read “45 mins” for “16 hrs”
How it was run: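 Human MCHR1-CHO cells seeded at 50 000/well, cultured 1 day, then loaded with [3H]arachidonic acid (0.2 μCi/well) for 16 h. Washed with DMEM containing 20 mM HEPES pH 7.4 and 0.2% BSA. Compound preincubated 30 min at 37 °C, MCH added, 45 min incubation, medium radioactivity by liquid scintillation.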

Mus musculus [4] = test: Antiobesity activity in MCHR1-deficient mouse assessed as inhibition of food intake at 10 mg/kg, po qd for 2 days; format: functional; details: 48 h
How it was run: (§2)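 Male MCHR1-deficient mice and wild-type littermates, 34 weeks old, on high-fat diet from 5 weeks of age, housed singly. Grouped by food intake days −5 to −1 and day −1 body weight. Oral dosing at 16:00 on days 0 and 1 in 0.5% methylcellulose suspension, 10 mL/kg, against vehicle controls; six mice per group.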

[5] = Volume of distribution at the steady state in Fischer 344 rat at 0.3 mg/kg, iv; format: ADME, organism-based; set-up: dose 0.3 mg/kg, route intravenous; details: in vivo, read-out: Vdss
[6] = Bioavailability in Fischer 344 rat; format: ADME, organism-based; details: in vivo
Rattus norvegicus [7] = test: Antiobesity activity in high-fat diet fed Fischer 344 rat DIO model assessed as inhibition of food intake at 1 mg/kg, po after 6 hrs; format: functional; details: Fischer 344, 6 h
How it was run: (§3)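 Male F344/Jcl rats, 52 weeks old, fed high-fat diet from 5 weeks of age, housed singly and acclimated to oral water dosing; grouped by overnight food intake and body weight. Single oral dose at 15:00 as 0.5% methylcellulose suspension, 2 mL/kg, six rats per group; vehicle controls. Cumulative food intake at 6 and 17 h; percent inhibition versus control, mean ± SD.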

[8] = Cmax in Fischer 344 rat at 1 mg/kg, po; format: ADME, organism-based; set-up: dose 1 mg/kg, route oral; details: in vivo
[9] = Total clearance in Fischer 344 rat at 0.3 mg/kg, iv; format: ADME, organism-based; set-up: dose 0.3 mg/kg, route intravenous; details: in vivo
Rattus norvegicus [10] = test: Antiobesity activity in high-fat diet fed Fischer 344 rat DIO model assessed as inhibition of food intake at 10 mg/kg, po after 17 hrs; format: functional; details: Fischer 344, 17 h
How it was run: (§4)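 Male 52-week-old F344/Jcl rats on high-fat diet from 5 weeks of age, housed singly, grouped by overnight food intake and body weight. Oral dosing at 15:00 in 0.5% methylcellulose suspension, 2 mL/kg, against vehicle controls; six rats per group.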

Mus musculus [11] = test: Antiobesity activity in MCHR1-deficient mouse assessed as inhibition of food intake at 3 mg/kg, po qd for 2 days; format: functional; details: 48 h; how it was run: as §2
[12] = target: Melanin-concentrating hormone receptor 1 (Rattus norvegicus, UniProt P97639); test: Displacement of [125I]MCH from rat MCHR1 expressed in CHO cells after 1 hr by scintillation counting; format: cell-based; how it was run: as §1
Mus musculus [13] = test: Antiobesity activity in high-fat diet given wild type mouse assessed as inhibition of food intake at 10 mg/kg, po qd for 2 days; format: functional; details: 48 h; how it was run: as §2
[14] = Tmax in Fischer 344 rat brain at 1 mg/kg, po; format: ADME, organism-based; set-up: dose 1 mg/kg, route oral
[15] = AUC in Fischer 344 rat at 1 mg/kg, po; format: ADME, organism-based; set-up: dose 1 mg/kg, route oral; details: plasma
Rattus norvegicus [16] = test: Antiobesity activity in high-fat diet fed Fischer 344 rat DIO model assessed as inhibition of food intake at 10 mg/kg, po after 6 hrs; format: functional; details: Fischer 344, 6 h; how it was run: as §4
[17] = Cmax in Fischer 344 rat brain at 1 mg/kg, po; format: ADME, organism-based; set-up: dose 1 mg/kg, route oral
Rattus norvegicus [18] = test: Antiobesity activity in high-fat diet fed Fischer 344 rat DIO model assessed as inhibition of food intake at 3 mg/kg, po after 6 hrs; format: functional; details: Fischer 344, 6 h; how it was run: as §4
[19] = Tmax in Fischer 344 rat at 1 mg/kg, po; format: ADME, organism-based; set-up: dose 1 mg/kg, route oral; details: in vivo
Rattus norvegicus [20] = test: Antiobesity activity in high-fat diet fed Fischer 344 rat DIO model assessed as inhibition of food intake at 3 mg/kg, po after 17 hrs; format: functional; details: Fischer 344, 17 h; how it was run: as §4
Rattus norvegicus [21] = test: Antiobesity activity in po dosed high-fat diet fed Fischer 344 rat DIO model assessed as inhibition of food intake after 17 hrs; format: functional, organism-based; how it was run: as §4
Mus musculus [22] = test: Antiobesity activity in high-fat diet given wild type mouse assessed as inhibition of food intake at 3 mg/kg, po qd for 2 days; format: functional; details: 48 h; how it was run: as §2
Rattus norvegicus [23] = test: Antiobesity activity in high-fat diet fed Fischer 344 rat DIO model assessed as inhibition of food intake at 1 mg/kg, po after 17 hrs; format: functional; details: Fischer 344, 17 h; how it was run: as §3
Brain = test: AUC in Fischer 344 rat brain at 1 mg/kg, po; format: ADME, organism-based; set-up: dose 1 mg/kg, route oral; details: in vivo
[24] = Half life in Fischer 344 rat at 0.3 mg/kg, iv; format: ADME, organism-based; set-up: dose 0.3 mg/kg, route intravenous; details: in vivo
[25] = Solubility of the compound in JP2 solution at 10 mM; format: physicochemical
How it was run: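 The 10 mM DMSO solution of compound was added to JP2 until opalescence appeared.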

T2 sequence (Q99705 whole entry): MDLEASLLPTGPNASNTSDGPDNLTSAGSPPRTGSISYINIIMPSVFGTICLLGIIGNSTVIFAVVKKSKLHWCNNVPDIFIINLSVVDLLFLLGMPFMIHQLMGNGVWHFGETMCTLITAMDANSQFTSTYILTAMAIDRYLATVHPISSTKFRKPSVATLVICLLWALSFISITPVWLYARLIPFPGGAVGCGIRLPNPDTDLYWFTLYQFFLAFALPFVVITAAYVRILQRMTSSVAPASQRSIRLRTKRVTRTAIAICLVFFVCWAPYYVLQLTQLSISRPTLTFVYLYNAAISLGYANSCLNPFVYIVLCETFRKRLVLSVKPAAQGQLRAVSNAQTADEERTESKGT
Sequence of Melanin-concentrating hormone receptor 1 (Rattus norvegicus, UniProt P97639) (P97639 whole entry): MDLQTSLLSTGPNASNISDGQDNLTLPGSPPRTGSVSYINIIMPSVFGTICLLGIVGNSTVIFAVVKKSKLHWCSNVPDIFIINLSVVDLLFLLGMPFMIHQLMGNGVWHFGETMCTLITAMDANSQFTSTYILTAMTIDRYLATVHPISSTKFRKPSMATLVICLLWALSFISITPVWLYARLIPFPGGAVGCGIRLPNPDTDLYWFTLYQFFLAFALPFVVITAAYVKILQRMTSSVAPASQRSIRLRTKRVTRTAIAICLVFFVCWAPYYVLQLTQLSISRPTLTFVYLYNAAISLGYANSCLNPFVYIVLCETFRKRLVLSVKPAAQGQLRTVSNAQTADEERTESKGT

Cc1ccc(-c2ccc(C(=O)Nc3ccc4cc(CN5CCCC5)cnc4c3)cc2)cc1
IC50 [1]: 660 nM
IC50 [2]: 2.2 nM

Cc1ccc(C2CCN(C(=O)Nc3ccc4cc(CN5CCCC5)cnc4c3)CC2)cc1
IC50 [2]: 23 nM

CCc1c(NC(=O)c2ccc(-c3ccc(F)cc3)cc2)ccc2cc(CN3CCCC3)cnc12
IC50 [1]: > 1000 nM
IC50 [2]: 100 nM

O=C(Nc1ccc2cc(CN3CCCC3)cnc2c1)c1ccc(-c2ccc(Cl)cc2)cc1
IC50 [1]: 630 nM
IC50 [2]: 0.74 nM
IC50 [3]: 8.5 nM

O=C(Nc1ccc2cc(CN3CCCC3)cnc2c1F)c1ccc(-c2ccc(F)cc2)cc1
IC50 [1]: 78 nM
IC50 [2]: 0.92 nM
IC50 [3]: 2.3 nM

O=C(Nc1ccc2nc(CN3CCCC3)ccc2c1)c1ccc(-c2ccc(F)cc2)cc1
IC50 [1]: 36 nM
IC50 [2]: 2.7 nM
IC50 [3]: 40 nM

COc1ccc(C2CCN(C(=O)Nc3ccc4cc(CN5CCCC5)cnc4c3)CC2)cc1
IC50 [2]: 48 nM

Cc1c(NC(=O)c2ccc(-c3ccc(F)cc3)cc2)ccc2cc(CN3CCCC3)cnc12
inhibition in vivo at 10 mg/kg (Mus musculus [4]): 5.7%
Vd [5]: 20 L/kg
bioavailability [6]: 39%
IC50 [1]: > 1000 nM
inhibition in vivo at 1 mg/kg (Rattus norvegicus [7]): 18.8%
IC50 [2]: 0.54 nM
IC50 [3]: 2.8 nM
Cmax [8]: 9 ng/mL
clearance [9]: 40 mL/min/kg
inhibition in vivo at 10 mg/kg (Rattus norvegicus [10]): 45.8%
inhibition in vivo at 3 mg/kg (Mus musculus [11]): 4.1%
IC50 [12]: 1.7 nM
inhibition in vivo at 10 mg/kg (Mus musculus [13]): 13.2%
Tmax [14]: 8 h
AUC [15]: 160 ng·h/mL
inhibition in vivo at 10 mg/kg (Rattus norvegicus [16]): 55.7%
Cmax [17]: 610 ng/g
inhibition in vivo at 3 mg/kg (Rattus norvegicus [18]): 36.7%
Tmax [19]: 4 h
inhibition in vivo at 3 mg/kg (Rattus norvegicus [20]): 28.9%
inhibition (Rattus norvegicus [21]): Dose-dependent effect
inhibition in vivo at 3 mg/kg (Mus musculus [22]): 10.2%
inhibition in vivo at 1 mg/kg (Rattus norvegicus [23]): 15.5%
AUC (Brain): 9343 ng·h/g
half-life [24]: 7.7 h

CC(C)CC(N(C)C)C1(c2ccc(Cl)cc2)CCC1 (configuration not stated) [SIBUTRAMINE]
inhibition in vivo at 1 mg/kg (Rattus norvegicus [7]): 34.6%
inhibition in vivo at 1 mg/kg (Rattus norvegicus [23]): 25.8%

COc1ccc(-c2ccc(C(=O)Nc3ccc4cc(CN5CCCC5)cnc4c3)cc2)cc1
IC50 [1]: > 1000 nM
IC50 [2]: 3.7 nM

Cc1cc2cc(CN3CCCC3)cnc2cc1NC(=O)c1ccc(-c2ccc(F)cc2)cc1
IC50 [1]: 7.4 nM
IC50 [2]: 1.3 nM
IC50 [3]: 10 nM

COc1c(NC(=O)c2ccc(-c3ccc(F)cc3)cc2)ccc2cc(CN3CCCC3)cnc12
IC50 [2]: 110 nM

O=C(Nc1ccc2c(c1)CCC(CN1CCCC1)=C2)c1ccc(-c2ccc(F)cc2)cc1
solubility [25]: < 0.03 µg/mL
IC50 [1]: 0.53 nM
IC50 [3]: 17 nM

Cc1c(NC(=O)c2ccc(-c3ccccc3)cc2)ccc2cc(CN3CCCC3)cnc12
IC50 [1]: 760 nM
IC50 [2]: 1.8 nM
IC50 [3]: 7 nM

O=C(Nc1cc2ncc(CN3CCCC3)cc2cc1Cl)c1ccc(-c2ccc(F)cc2)cc1
IC50 [1]: 240 nM
IC50 [2]: 1.4 nM
IC50 [3]: 12 nM
